Calls of active or inactive are those of the source. No cut-off for these calls is given here.
Tests used:
D283 Med = assay: Induction of senescence in human D283 cells assessed as increase in population of cells in G1 phase at 500 nM incubated for 72 hrs by fluorometric SA-beta-gal activity assay; format: functional, cell-based
Outline: (§1)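 Senescence read as fluorometric SA-β-gal activity. Cells seeded 2 × 10^3 per well in triplicate and allowed 24h to adhere, then exposed to 500 nM JQ1 or DMSO control for 72h. Assayed per kit protocol. Experiments repeated at least 3 times.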

D341 cell line = assay: Induction of apoptosis in human D341 cells assessed as increase in population of cells in sub-G1 phase at 500 nM incubated for 72 hrs by flow cytometry; format: functional, cell-based
Outline: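 Cells were cultured with 500 nM JQ1 or DMSO control, trypsinised and washed 3 times in PBS. DNA was stained with propidium iodide for 15 min and DNA content analysed by flow cytometry to give G1 and sub-G1 fractions.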

HD-MB03 [1] = assay: Antitumor activity against human HD-MB03 cells xenografted in female athymic (nu/nu) mouse assessed as delay in time required for tumor growth to an average of 1000 mm3 at 50 mg/kg, ip for 28 days relative to untreated control; format: functional; details: time 28 day
Outline: (§2)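 Female athymic nu/nu mice, 4 weeks old, received 2 × 10^7 HD-MB3 cells in Matrigel subcutaneously in the left flank. At 150–200 mm3 they were randomised, n=7 per group, to JQ1 50 mg/kg ip daily or vehicle for 28 days or until tumours exceeded 1000 mm3. Calipers were used, with volume = (breadth × length × height)/2. Time to 1000 mm3 was analysed by Kaplan-Meier.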

ONS-76 [2] = assay: Anti-proliferative activity against human ONS-76 cells assessed as reduction in cell viability incubated for 48 hrs by MTT assay; format: functional, cell-based; details: ONS-76, 48 h
Outline: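 Cells seeded in triplicate at 2 × 10^3 per well and allowed to adhere for 24h. JQ1 was given as serial dilutions in full medium, 1nM-6µM, from a 10 mM DMSO stock. Viability was read by MTT at each time point and IC50 derived from dose-response curves. Culture media were RPMI 1640/10% FCS for HD-MB3 (plus 1% NEAA), ONS-76, Daoy and UW-228, and EMEM/10% FCS for D-283 and D-341.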

ONS-76 [3] = assay: Antiproliferative activity against human ONS-76 cells at 500 nM incubated for 72 hrs by BrdU ELISA method; format: functional, cell-based
Outline: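 Cells seeded in triplicate at 2 × 10^3 per well with 24h adherence, then treated with 500 nM JQ1 or DMSO control for 72h. Proliferation was measured by BrdU incorporation ELISA. Experiments were run independently at least 3 times.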

Daoy = assay: Induction of senescence in human Daoy cells assessed as increase in population of cells in G1 phase at 500 nM incubated for 72 hrs by fluorometric SA-beta-gal activity assay; format: functional, cell-based; outline: as §1
HD-MB03 [4] = assay: Antitumor activity against human HD-MB03 cells xenografted in female athymic (nu/nu) mouse assessed as increase in mouse survival time at 50 mg/kg, ip for 28 days relative to untreated control; format: functional, organism-based; details: time 28.0 day; outline: as §2

Compound: Cc1sc2c(c1C)C(c1ccc(Cl)cc1)=N[C@@H](CC(=O)OC(C)(C)C)c1nnc(C)n1-2
- Activity (D283 Med): Active
- Activity (D341 cell line): Active
- Time (HD-MB03 [1]): 8 days
- IC50 (ONS-76 [2]): 172 nM
- Activity (ONS-76 [3]): Active
- Activity (Daoy): Active
- Activity (HD-MB03 [4]): Active

— ChEMBL document CHEMBL5712071, “BET bromodomain protein inhibition is a therapeutic option for medulloblastoma” (Oncotarget, 2013)
